The results in this text go back to ChEMBL document CHEMBL5620363, “HIV-1 protease inhibitors with a P1 phosphonate modification maintain potency against drug-resistant variants by increased interactions with flap residues” (Eur J Med Chem, 2023).

Data set [1] deals with Protease (Human immunodeficiency virus 1, UniProt Q9YQ12, I84V). In words: Binding affinity to drug-resistant HIV-1 protease I84V mutant expressed in Escherichia coli TAP-106 cells assessed as inhibition constant using a EDANS/DABCYL FRET-peptide substrate preincubated for 1 hr followed by substrate addition measured after 1 hr by fluorogenic assay.
In data set [2] the target is Protease (Human immunodeficiency virus 1, UniProt Q9YQ12, A71V/I50V). In words: Binding affinity to drug-resistant HIV-1 protease I50V/A71V mutant expressed in Escherichia coli TAP-106 cells assessed as inhibition constant using a EDANS/DABCYL FRET-peptide substrate preincubated for 1 hr followed by substrate addition measured after 1 hr by fluorogenic assay.
Data set [3] is described as follows: Binding affinity to drug-resistant HIV-1 protease I13V/G16E/V32I/L33F/K45I/M46I/V82F/I84V mutant expressed in Escherichia coli TAP-106 cells assessed as inhibition constant using a EDANS/DABCYL FRET-peptide substrate preincubated for 1 hr followed by substrate addition measured after 1 hr by fluorogenic assay. On the set-up: species or system Human immunodeficiency virus 1.

The nature of data set [4]: Binding affinity to drug-resistant HIV-1 protease I13V/G16E/V32I/L33F/K45I/M46I/V82F/I84V/A71V/L76V mutant expressed in Escherichia coli TAP-106 cells assessed as inhibition constant using a EDANS/DABCYL FRET-peptide substrate preincubated for 1 hr followed by substrate addition measured after 1 hr by fluorogenic assay. More on the design: species or system Human immunodeficiency virus 1.

A short description of data set [5]: Binding affinity to drug-resistant HIV-1 protease I13V/G16E/V32I/L33F/K45I/M46I/V82F/I84V/A71V/L76V/I54L mutant expressed in Escherichia coli TAP-106 cells assessed as inhibition constant using a EDANS/DABCYL FRET-peptide substrate preincubated for 1 hr followed by substrate addition measured after 1 hr by fluorogenic assay. On the set-up: species or system Human immunodeficiency virus 1.

Data set [6] relates to Human immunodeficiency virus 1. The data set can be described thus: Antiviral activity against wild-type HIV-1 NL4-3 infected in human TZM-bl cells using virus particles harvested from 18 hrs drug-treated HEK293T cells harboring viral transfection assessed as reduction in viral infection measured after 48 hrs in TZM-bl cells by luciferase based assay. The format is functional, organism-based. The settings on record: Human immunodeficiency virus 1, NL4-3, TZM-bl.

Data set [7] in a line: Cytotoxicity against HEK293T cells incubated for 48 hrs by absorbance based assay. In kind it is toxicity, cell-based, HEK-293T. The settings on record: human, HEK293T cells.
Another data set can be described thus: in vitro. The settings on record: human.
Data set [8] deals with Human immunodeficiency virus 1. In words: Antiviral activity against wild-type HIV-1 NL4-3 infected in human TZM-bl cells using virus particles harvested from 24 hrs drug-treated human CEM cells infected with virus assessed as reduction in viral infection measured after 48 hrs in TZM-bl cells by Firefly luciferase based assay. The format is functional, organism-based. The settings on record: Human immunodeficiency virus 1, NL4-3, TZM-bl. The method, boiled down: (§1)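 Virus stocks grown by infecting 3 × 10^6 CEM cells with virus at 37 °C for 2–3 h, then RPMI with medium changes every 48 h until CPE. Infected CEM cells plated onto five-fold serial inhibitor dilutions in RPMI (top 100 μM).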

Data set [9] concerns Human immunodeficiency virus 1. In words: Antiviral activity against drug-resistant HIV-1 harboring Gag mutation/protease I13V/G16E/V32I/L33F/K45I/M46I/A71V/L76V/V82F/I84V mutant infected in human TZM-bl cells using virus particles harvested from 24 hrs drug-treated human CEM cells infected with virus assessed as reduction in viral infection measured after 48 hrs in TZM-bl cells by Firefly luciferase based assay. The format is functional, organism-based. The settings on record: Human immunodeficiency virus 1, TZM-bl. The method, boiled down: as §1

The test system of data set [10] is Human immunodeficiency virus 1. In words: Antiviral activity against drug-resistant HIV-1 harboring RT mutation/protease I13V/G16E/V32I/L33F/K45I/M46I/A71V/L76V/V82F/I84V mutant infected in human TZM-bl cells using virus particles harvested from 24 hrs drug-treated human CEM cells infected with virus assessed as reduction in viral infection measured after 48 hrs in TZM-bl cells by Firefly luciferase based assay. In kind it is functional, organism-based. The settings on record: Human immunodeficiency virus 1, TZM-bl. The method, boiled down: as §1

Data set [11] relates to Human immunodeficiency virus 1. The data set can be described thus: Antiviral activity against drug-resistant HIV-1 harboring protease L10F/L33F/M46I/I47V/I50V/F53L/L63P/A71V/L76S/V82I/I85V/L89I mutant infected in human TZM-bl cells using virus particles harvested from 24 hrs drug-treated human CEM cells infected with virus assessed as reduction in viral infection measured after 48 hrs in TZM-bl cells by Firefly luciferase based assay. The settings on record: Human immunodeficiency virus 1, TZM-bl. The format is functional, organism-based.

Data set [12] relates to Human immunodeficiency virus 1. In words: Antiviral activity against drug-resistant HIV-1 harboring protease L10F/V11I/I13V/V32I/L33F/K43T/M46L/I54L/A71V/V82I/I84V/L89M/T91S/Q92R mutant infected in human TZM-bl cells using virus particles harvested from 24 hrs drug-treated human CEM cells infected with virus assessed as reduction in viral infection measured after 48 hrs in TZM-bl cells by Firefly luciferase based assay. The format is functional, organism-based. The settings on record: Human immunodeficiency virus 1, TZM-bl. The method, boiled down:
as §1

Data set [13] relates to Human immunodeficiency virus 1. The data set can be described thus: Antiviral activity against drug-resistant HIV-1 harboring protease L10F/I15V/M46I/I47V/I50V/F53L/A71V/V82I/I84V/L89T mutant infected in human TZM-bl cells using virus particles harvested from 24 hrs drug-treated human CEM cells infected with virus assessed as reduction in viral infection measured after 48 hrs in TZM-bl cells by Firefly luciferase based assay. The format is functional, organism-based. The settings on record: Human immunodeficiency virus 1, TZM-bl. The method, boiled down:
as §1

Data set [14] relates to Human immunodeficiency virus 1. The data set can be described thus: Antiviral activity against drug-resistant HIV-1 harboring protease L10F/I13V/L33F/K45R/M46I/I47V/I50V/F53L/I54L/I66F/A71V/T74A/L76S/V82I mutant infected in human TZM-bl cells using virus particles harvested from 24 hrs drug-treated human CEM cells infected with virus assessed as reduction in viral infection measured after 48 hrs in TZM-bl cells by Firefly luciferase based assay. In kind it is functional, organism-based. The settings on record: Human immunodeficiency virus 1, TZM-bl. The method, boiled down: as §1

Data set [15] has as its system Human immunodeficiency virus 1. The data set can be described thus: Antiviral activity against DRV-resistant HIV-1 infected in human TZM-bl cells using virus particles harvested from 24 hrs drug-treated human CEM cells infected with virus assessed as reduction in viral infection measured after 48 hrs in TZM-bl cells by Firefly luciferase based assay. The settings on record: Human immunodeficiency virus 1, TZM-bl. The format is functional, organism-based. The method, boiled down: as §1

Data set [16] concerns Human immunodeficiency virus 1. The data set can be described thus: Selectivity ratio of EC50 for drug-resistant HIV-1 harboring Gag mutation/protease I13V/G16E/V32I/L33F/K45I/M46I/A71V/L76V/V82F/I84V mutant infected in human TZM-bl cells to EC50 for wild-type HIV-1 NL4-3 infected in human TZM-bl cells. In kind it is functional.
Data set [17] deals with Human immunodeficiency virus 1. In words: Selectivity ratio of EC50 for drug-resistant HIV-1 harboring RT mutation/protease I13V/G16E/V32I/L33F/K45I/M46I/A71V/L76V/V82F/I84V mutant infected in human TZM-bl cells to EC50 for wild-type HIV-1 NL4-3 infected in human TZM-bl cells. The format is functional.
Data set [18] has as its system Human immunodeficiency virus 1. In words: Selectivity ratio of EC50 for drug-resistant HIV-1 harboring protease L10F/L33F/M46I/I47V/I50V/F53L/L63P/A71V/L76S/V82I/I85V/L89I mutant infected in human TZM-bl cells to EC50 for wild-type HIV-1 NL4-3 infected in human TZM-bl cells. The format is functional.
Data set [19] concerns Human immunodeficiency virus 1. In words: Selectivity ratio of EC50 for drug-resistant HIV-1 harboring protease L10F/V11I/I13V/V32I/L33F/K43T/M46L/I54L/A71V/V82I/I84V/L89M/T91S/Q92R mutant infected in human TZM-bl cells to EC50 for wild-type HIV-1 NL4-3 infected in human TZM-bl cells. The format is functional.
Data set [20] concerns Human immunodeficiency virus 1. The data set can be described thus: Selectivity ratio of EC50 for drug-resistant HIV-1 harboring protease L10F/I15V/M46I/I47V/I50V/F53L/A71V/V82I/I84V/L89T mutant infected in human TZM-bl cells to EC50 for wild-type HIV-1 NL4-3 infected in human TZM-bl cells. The format is functional.
Data set [21] deals with Human immunodeficiency virus 1. In words: Selectivity ratio of EC50 for drug-resistant HIV-1 harboring protease L10F/I13V/L33F/K45R/M46I/I47V/I50V/F53L/I54L/I66F/A71V/T74A/L76S/V82I mutant infected in human TZM-bl cells to EC50 for wild-type HIV-1 NL4-3 infected in human TZM-bl cells. The format is functional.
Data set [22] has as its system Human immunodeficiency virus 1. In words: Selectivity ratio of EC50 for DRV-resistant HIV-1 infected in human TZM-bl cells to EC50 for wild-type HIV-1 NL4-3 infected in human TZM-bl cells. The format is functional.

Protease (Human immunodeficiency virus 1, UniProt Q9YQ12, A71V/I50V), sequence (Q9YQ12 entry or part of it A71V/I50V): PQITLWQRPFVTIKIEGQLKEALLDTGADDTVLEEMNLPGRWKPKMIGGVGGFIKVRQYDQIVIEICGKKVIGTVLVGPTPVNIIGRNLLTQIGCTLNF
Protease (Human immunodeficiency virus 1, UniProt Q9YQ12, I84V), sequence (Q9YQ12 entry or part of it I84V): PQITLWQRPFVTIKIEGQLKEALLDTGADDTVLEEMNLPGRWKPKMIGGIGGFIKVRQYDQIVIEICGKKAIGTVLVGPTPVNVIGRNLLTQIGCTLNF

Broadly, the Ki is a dissociation constant, usually derived from enzyme kinetics or from competition with a known ligand. In general, EC50 refers to the concentration needed to bring the measured effect to its halfway point. What is called CC50 is the concentration giving 50% cytotoxicity. A low value points to harm at low concentration. In the case of `CCOP(=O)(COc1ccc(C[C@H](NC(=O)O[C@H]2CO[C@H]3OCC[C@H]32)[C@H](O)CN(C[C@@H](C)CC)S(=O)(=O)c2ccc(CO)cc2)cc1)OCC`, the inhibition constant Ki is below 0.005 nM on Protease [1]; below 0.005 nM at Protease [2]; 4.98 nM in data set [3]; 52.9 nM in data set [4]; 103 nM in data set [5]. The EC50 in data set [6] is 27.3 nM. The molecule further displayed a 50% cytotoxic concentration (CC50) at 48 h in [7] above 100000 nM. For the same molecule, the selectivity ratio in “in vitro” is above 3.66.

For the molecule `CCC(CC)CN(C[C@@H](O)[C@H](Cc1ccccc1)NC(=O)O[C@H]1CO[C@H]2OCC[C@H]21)S(=O)(=O)c1ccc(OC)cc1`, the concentration for a half-maximal effect (EC50) turned out to be 3 nM in data set [8]; 140 nM in data set [9]; 250 nM in data set [10]; 800 nM in data set [11]; 5380 nM in data set [12]; 21800 nM in data set [13]. The figures for the EC50 in data set [14] and in [15] were 16700 nM and 1600 nM, respectively. The “Ratio EC50” value in [16] stood at 47; in data set [17], 83; in data set [18] it was 267; in data set [19], 1793; in data set [20] it was 7267; in data set [21], 5567. In data set [22], the “Ratio EC50” value is 533.
